# In ChEMBL document CHEMBL1125014, “Synthesis and structure-activity relationships of new 9-N-alkyl derivatives of 9(S)-erythromycylamine” (1990):
# Key:
# [1] = test system: Rattus norvegicus; test: Plasma concentration in rats was determined by oral administration, 20 mg/kg at 40 min; type: functional, organism-based; design: dose 20 mg/kg
# In short: (§1)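 Peripheral plasma antibiotic levels in rats given 20 mg/kg orally or subcutaneously. Plasma was sampled at timed points after dosing. Levels were measured by microbiological agar assay with Micrococcus luteus seeded in Antibiotic Media 1, reading zone sizes, and were calculated from a standard curve for the appropriate compound. Each value is the average of three rats per time point, in μg/mL.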
# [2] = test system: Mus musculus; test: ED50 value was measured by po administration against staphylococcus aureus infection in mice (in vivo, in experiment 1); type: functional
# In short: (§2)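 Infected mice were dosed orally or subcutaneously at 1 and 5 h postinfection, 0.25 mL of antibiotic solution in 10% aqueous ethanol per dose. Tartaric acid was added where needed for solubility. Several dose concentrations were tested to give the ED50.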
# [3] = species: Rattus norvegicus; test: Fluid concentration in lung tissue was determined in rats at 6 h; type: functional
# In short: (§3)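 Rats dosed by gavage at 20 mg/kg; lung, liver, kidney, urine and serum sampled at 0.5, 1, 2, 4 and 6 h after dosing. Antibiotic measured by microbiological assay with Micrococcus luteus seeded in Antibiotic Medium 1. Zone sizes were read against the standard curve for the same compound. Each value is the average of three rats per time point.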
# [4] = test system: Mus musculus; test: Plasma concentration in mice was determined by oral administration, 20 mg/kg at 40 min; type: functional, organism-based; design: dose 20 mg/kg
# In short: (§4)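 Mice given 20 mg/kg orally or subcutaneously; peripheral plasma sampled at 5, 20 and 40 min and at 1, 2 and 4 h after dosing. Microbiological assay used Micrococcus luteus seeded in Antibiotic Medium 1, with zone sizes converted by the compound's own standard curve. Each value is the average of five mice per time point.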
# [5] = test system: Mus musculus; test: Plasma concentration in mice was determined by subcutaneous administration, 20 mg/kg at 4 hr; type: functional, organism-based; design: dose 20 mg/kg; in short: as §4
# [6] = test system: Mus musculus; test: ED50 value was measured by sc administration against streptococcus pyogenes infection in mice (in vivo, in experiment 1); type: functional; in short: as §2
# [7] = test system: Streptococcus pyogenes; test: Effective dose against mice infected with streptococcus pyogenes after peroral administration (in vivo); type: functional; conditions: in Mus musculus, po
# [8] = species: Rattus norvegicus
# [9] = test system: Mus musculus; test: ED50 value was measured by sc administration against streptococcus pneumoniae infection in mice (in vivo, in experiment 3); type: functional
# [10] = test system: Mus musculus; test: Plasma concentration in mice was determined by subcutaneous administration, 20 mg/kg at 1 hr; type: functional, organism-based; design: dose 20 mg/kg; in short: as §4
# [11] = species: Rattus norvegicus; test: Fluid concentration in lung tissue was determined in rats at 0.5 h; type: functional; in short: as §3
# [12] = test system: Staphylococcus aureus; test: MIC value measured against staphylococcus aureus X1; type: functional
# [13] = test system: Rattus norvegicus; test: Plasma concentration in rats was determined by subcutaneous administration, 20 mg/kg at 8 h; type: functional, organism-based; design: dose 20 mg/kg; in short: as §1
# [14] = species: Rattus norvegicus; test: Fluid concentration in lung tissue was determined in rats at 2 h; type: functional; in short: as §3
# [15] = species: Rattus norvegicus; test: Fluid concentration in lung tissue was determined in rats at 1 h; type: functional; in short: as §3
# [16] = test system: Staphylococcus aureus; test: Effective dose against mice infected with Staphylococcus aureus after peroral administration (in vivo); type: functional; conditions: in Mus musculus, po
# [17] = species: Rattus norvegicus; test: Fluid concentration in kidney tissue was determined in rats at 0.5 h; type: functional
# In short: (§5)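 Rats were gavaged at 20 mg/kg and tissues sampled 0.5–6 h after dosing. Drug was assayed microbiologically with Micrococcus luteus seeded in Antibiotic Media 1. Zone sizes were read against each compound's own standard curve. Values are the mean of three rats per time point, in μg/g.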
# [18] = test system: Mus musculus; test: ED50 value was measured by po administration against streptococcus pyogenes infection in mice (in vivo, in experiment 3); type: functional
# [19] = test system: Mus musculus; test: ED50 value was measured by po administration against streptococcus pneumoniae infection in mice (in vivo, in experiment 2); type: functional; in short: as §2
# [20] = species: Rattus norvegicus; test: Fluid concentration in urine tissue was determined in rats at 6 h; type: functional; in short: as §3
# [21] = test system: Mus musculus; test: ED50 value was measured by po administration against streptococcus pneumoniae infection in mice (in vivo, in experiment 3); type: functional
# [22] = species: Rattus norvegicus; test: Fluid concentration in lung tissue was determined in rats at 4 h; type: functional; in short: as §3
# [23] = test system: Mus musculus; test: ED50 value was measured by sc administration against streptococcus pneumoniae infection in mice (in vivo, in experiment 1); type: functional; in short: as §2
# [24] = species: Rattus norvegicus; test: Fluid concentration in serum tissue was determined in rats at 1 h; type: functional; in short: as §3
# [25] = test system: Mus musculus; test: ED50 value was measured by po administration against staphylococcus aureus infection in mice (in vivo, in experiment 3); type: functional
# [26] = test system: Haemophilus influenzae; test: MIC value was measured against haemophilus influenzae CL; type: functional
# [27] = species: Rattus norvegicus; test: Fluid concentration in liver tissue was determined in rats at 1 h; type: functional; in short: as §3
# [28] = test system: Mus musculus; test: ED50 value was measured by sc administration against staphylococcus aureus infection in mice (in vivo, in experiment 3); type: functional
# [29] = test system: Mus musculus; test: ED50 value was measured by sc administration against staphylococcus aureus infection in mice (in vivo, in experiment 1); type: functional; in short: as §2
# [30] = test system: Mus musculus; test: ED50 value was measured by po administration against streptococcus pyogenes infection in mice (in vivo, in experiment 1); type: functional; in short: as §2
# [31] = test system: Staphylococcus epidermidis; test: microbe, parasite or virus in culture; type: functional
# [32] = test system: Mus musculus; test: Plasma concentration in mice was determined by subcutaneous administration, 20 mg/kg at 20 min; type: functional, organism-based; design: dose 20 mg/kg; in short: as §4
# [33] = test system: Mus musculus; test: Plasma concentration in mice was determined by subcutaneous administration, 20 mg/kg at 2 hr; type: functional, organism-based; design: dose 20 mg/kg; in short: as §4
# [34] = test system: Mus musculus; test: ED50 value was measured by sc administration against staphylococcus aureus infection in mice (in vivo, in experiment 2); type: functional; in short: as §2
# [35] = test system: Mus musculus; test: Plasma concentration in mice was determined by subcutaneous administration, 20 mg/kg at 40 min; type: functional, organism-based; design: dose 20 mg/kg; in short: as §4
# [36] = test system: Streptococcus pneumoniae; test: MIC value measured against streptococcus pneumoniae Park1; type: functional
# [37] = test system: Mus musculus; test: ED50 value was measured by po administration against streptococcus pneumoniae infection in mice (in vivo, in experiment 1); type: functional; in short: as §2
# [38] = test system: Streptococcus pyogenes; test: MIC value measured against streptococcus pyogenes C203; type: functional
# [39] = species: Rattus norvegicus; remark: listed apart in the source
# [40] = test system: Mus musculus; test: Plasma concentration in mice was determined by subcutaneous administration, 20 mg/kg at 5 min; type: functional, organism-based; design: dose 20 mg/kg; in short: as §4
# [41] = species: Rattus norvegicus; test: Fluid concentration in liver tissue was determined in rats at 0.5 h; type: functional; in short: as §5
# [42] = test system: Streptococcus pneumoniae; test: Effective dose against mice infected with streptococcus pneumoniae after peroral administration (in vivo); type: functional; conditions: in Mus musculus, po
# [43] = species: Rattus norvegicus; test: Fluid concentration in kidney tissue was determined in rats at 2 h; type: functional; in short: as §5
# [44] = species: Rattus norvegicus; test: Fluid concentration in kidney tissue was determined in rats at 1 h; type: functional; in short: as §5
# [45] = species: Rattus norvegicus; test: Fluid concentration in serum was determined in rats at 2 hr; type: functional; in short: as §3
# [46] = species: Rattus norvegicus; remark: listed apart in the source
# [47] = species: Rattus norvegicus; test: Fluid concentration in urine was determined in rats at 4 hr; type: functional; in short: as §3
# [48] = species: Rattus norvegicus; test: Fluid concentration in serum was determined in rats at 4 hr; type: functional; in short: as §3
# [49] = test system: Rattus norvegicus; test: Plasma concentration in rats was determined by oral administration, 20 mg/kg at 8 hr; type: functional, organism-based; design: dose 20 mg/kg; in short: as §1
# [50] = species: Mus musculus
# [51] = species: Rattus norvegicus; test: Fluid concentration in urine was determined in rats at 2 hr; type: functional; in short: as §3
# [52] = species: Rattus norvegicus; remark: listed apart in the source
# [53] = species: Rattus norvegicus; test: Fluid concentration in urine was determined in rats at 1 hr; type: functional; in short: as §3
# [54] = Mus musculus, sc, read-out: ED50
# [55] = Mus musculus, po, read-out: ED50
compound,measurement,setting,value
CCCN[C@@H]1[C@H](C)[C@@H](O)[C@](C)(O)[C@@H](CC)OC(=O)[C@H](C)[C@@H](OC2CC(C)(OC)C(O)C(C)O2)[C@H](C)[C@@H](OC2OC(C)CC(N(C)C)C2O)[C@](C)(O)C[C@H]1C (stereo partly drawn),Plasma concentration,[1],0.01 µg/mL
same,ED50,[2],19 mg/kg
same,Activity,[3],5.08 µg/mL
same,Plasma concentration,[4],0.036 µg/mL
same,Plasma concentration,[5],0.06 µg/mL
same,ED50,[6],1.7 mg/kg
same,ED50,[7],3 mg/kg
same,Plasma concentration,[8],0.08 µg/mL
same,ED50,[9],1.8 mg/kg
same,Plasma concentration,[10],0.39 µg/mL
same,Activity,[11],0.31 µg/mL
same,MIC,[12],0.25 µg/mL
same,Plasma concentration,[13],0.24 µg/mL
same,Activity,[14],4.9 µg/mL
same,Activity,[15],2.25 µg/mL
same,ED50,[16],12 mg/kg
same,Activity,[17],0.1 µg/mL
same,ED50,[18],6 mg/kg
same,ED50,[19],13 mg/kg
same,Activity,[20],11.3 µg/mL
same,ED50,[21],6 mg/kg
same,Activity,[22],5.46 µg/mL
same,ED50,[23],1.6 mg/kg
same,Activity,[24],0.04 µg/mL
same,ED50,[25],13 mg/kg
same,MIC,[26],0.5 µg/mL
same,Activity,[27],0.17 µg/mL
same,ED50,[28],6.1 mg/kg
same,ED50,[29],4.7 mg/kg
same,ED50,[30],9 mg/kg
same,MIC,[31],0.12 µg/mL
same,Plasma concentration,[32],0.75 µg/mL
same,Plasma concentration,[33],0.11 µg/mL
same,ED50,[34],2.1 mg/kg
same,Plasma concentration,[35],0.47 µg/mL
same,MIC,[36],0.015 µg/mL
same,ED50,[37],14 mg/kg
same,MIC,[38],0.03 µg/mL
same,Plasma concentration,[39],0.04 µg/mL
same,Plasma concentration,[40],1.58 µg/mL
same,Activity,[41],0.08 µg/mL
same,ED50,[42],7 mg/kg
same,Activity,[43],3.25 µg/mL
same,Activity,[44],0.31 µg/mL
CC[C@H]1OC(=O)[C@H](C)[C@@H](O[C@H]2C[C@@](C)(OC)[C@@H](O)[C@H](C)O2)[C@H](C)[C@@H](O[C@@H]2O[C@H](C)C[C@H](N(C)C)[C@H]2O)[C@](C)(O)C[C@@H](C)C(=O)[C@H](C)[C@@H](O)[C@]1(C)O [ERYTHROMYCIN],Plasma concentration,[1],0.11 µg/mL
same,ED50,[2],15 mg/kg
same,Activity,[3],0.04 µg/mL
same,Plasma concentration,[5],0 µg/mL
same,Activity,[45],0 µg/mL
same,Plasma concentration,[46],0.7 µg/mL
same,ED50,[6],2.5 mg/kg
same,ED50,[7],21 mg/kg
same,Plasma concentration,[8],0.48 µg/mL
same,Activity,[47],8.8 µg/mL
same,ED50,[9]; [54],3.5 mg/kg
same,Plasma concentration,[10],4.26 µg/mL
same,Activity,[48],0 µg/mL
same,Activity,[11],1 µg/mL
same,MIC,[12],0.12 µg/mL
same,Activity,[14],0.04 µg/mL
same,Activity,[15],0.4 µg/mL
same,ED50,[16],41 mg/kg
same,ED50,[18]; [55],12 mg/kg
same,ED50,[21]; [55],> 100 mg/kg
same,Plasma concentration,[49],0.01 µg/mL
same,Activity,[22],0.03 µg/mL
same,ED50,[23],2.7 mg/kg
same,Plasma concentration,[50],0.1 µg/mL
same,ED50,[25]; [55],71 mg/kg
same,MIC,[26],1 µg/mL
same,Activity,[51],2.5 µg/mL
same,Activity,[27],0.03 µg/mL
same,ED50,[28]; [54],4.1 mg/kg
same,ED50,[29],1.6 mg/kg
same,ED50,[30],18 mg/kg
same,MIC,[31],0.06 µg/mL
same,Plasma concentration,[32],5.96 µg/mL
same,Plasma concentration,[33],0.01 µg/mL
same,Plasma concentration,[35],4.36 µg/mL
same,MIC,[36],0.008 µg/mL
same,ED50,[37],14 mg/kg
same,MIC,[38],0.015 µg/mL
same,Plasma concentration,[39],0.11 µg/mL
same,Plasma concentration,[40],5.84 µg/mL
same,Activity,[41],0.15 µg/mL
same,Plasma concentration,[52],4.2 µg/mL
same,ED50,[42],44 mg/kg
same,Activity,[53],10.8 µg/mL
